Results taken from ChEMBL document CHEMBL1143654, “Enhancement of aqueous solubility and stability employing a trans acetate axis in trans planar amine platinum compounds while maintaining the biological profile” (J Med Chem, 2005).

Experiments:
[1] = Hydrolysis rate constant of the compound; format: ADME
41M [2] = assay: Concentration required to inhibit growth of the human ovarian cancer 41M cells by 50% after 96h exposure; format: functional, cell-based
CH1 [3] = assay: Resistance factor was determined as ratio of resistance to that of sensitivity of CH1 cells after 96h exposure to compound; format: functional, cell-based; conditions: Homo sapiens
41M [4] = assay: Resistance factor was determined as ratio of resistance to that of sensitivity of 41M cells after 96h exposure to compound; format: functional, cell-based; conditions: Homo sapiens
[5] = Solubility in water by sequential addition; format: physicochemical
In short: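 Water was added to the compound in sequential portions, with 15 min agitation after each addition. Solubility was taken as the point at which the solution was no longer clear.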

[6] = Acid dissociation constant pKa2; format: physicochemical
In short: (§1)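 Potentiometric titration of 10^-3 M solutions of trans-[Pt(OH)₂(L)(L')], made from the corresponding dinitrato compounds, with standardized NaOH (9.5×10^-4 M); pKa values were taken from the pH titration curves.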

CH1 [7] = assay: Concentration required to inhibit growth of the human ovarian cancer CH1 cells by 50% after 96h exposure; format: functional, cell-based
A2780 [8] = assay: Concentration required to inhibit growth of the human ovarian cancer A2780 cells by 50% after 96h exposure; format: functional, cell-based
[9] = Acid dissociation constant pKa1; format: physicochemical; in short: as §1
A2780 [10] = assay: Resistance factor was determined as ratio of resistance to that of sensitivity of A2780 cells after 96h exposure to compound; format: functional, cell-based; conditions: Homo sapiens

Substance	k1 [1] [s⁻¹]	IC50 (41M [2]) [µM]	RF (CH1 [3])	RF (41M [4])	S [5] [mg/mL]	also measured
CARBOPLATIN	< 1e-08					
CISPLATIN [listing 1 of 2 here]	0.0000518	1.4				
CISPLATIN [listing 2 of 2 here]			6.7	6.1		
TRANSPLATIN	0.00019					
[PtCl(dien)]	0.000065					
trans-[Pt(OAc)2(NH3)2]					21	pKa [6]: 7.08
trans-[Pt(OAc)2(NH3)(iquin)] [listing 1 of 2 here]	7.4e-07	22			5.2	IC50 (CH1 [7]): 20 µM; IC50 (A2780 [8]): 13 µM; pKa [9]: 3.78; pKa [6]: 6.92
trans-[Pt(OAc)2(NH3)(iquin)] [listing 2 of 2 here]			0.37	0.26		RF (A2780 [10]): 1.69
trans-[Pt(OAc)2(NH3)(quin)] [listing 1 of 2 here]	3.7e-07	22			1.6	IC50 (CH1 [7]): 17 µM; IC50 (A2780 [8]): 13 µM
trans-[Pt(OAc)2(NH3)(quin)] [listing 2 of 2 here]			0.48	1		RF (A2780 [10]): 1.46
trans-[Pt(OAc)2(py)2] [listing 1 of 2 here]	3.2e-07	14			15	IC50 (CH1 [7]): 19 µM; IC50 (A2780 [8]): 12.8 µM
trans-[Pt(OAc)2(py)2] [listing 2 of 2 here]			0.22	0.32		RF (A2780 [10]): 0.9
